# ChEMBL document CHEMBL4689842, “EUbOPEN Chemogenomics Library wave 1” (2021)
# Where “and” joins values, the source holds several entries; their conditions need not be identical. Equal values may be shown once.
# System: HEK-293T
# Test: Multiplex assay against HEK293T;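 on Population Tubulin-Different-Phenotype (%): share of the cells with healthy nuclei that show this phenotype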
# Format: toxicity, cell-based
# Settings: human, 1 µM, compound concentration 1 uM
# Method in brief: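 Four dyes were applied at seeding to live cells: Hoechst33342, BioTracker Green Microtubule Cytoskeleton Dye, MitoTracker Red and Annexin V Alexa Fluor 680. Imaging after compound addition used a CQ1 microscope at 37°C and 5% CO2. CellPathfinder machine-learning gating then sorted cells into Hoechst high-intensity objects or normal cells, normal cells into healthy, pyknosed or fragmented nuclei, and pyknosed cells into mitotic or apoptotic, with tubulin, mitochondrial-mass and membrane-permeability phenotypes given as per cents of healthy-nucleus cells.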
smiles,measurement,setting,value
C[C@H]1Oc2cc(cnc2N)-c2c(nn(C)c2C#N)CN(C)C(=O)c2ccc(F)cc21 [LORLATINIB],Population Apoptotic (%),"12 h, replicate 1",21% and 18%
same,Population Fragmented Nuclei (%),"12 h, replicate 1",16% and 9%
same,Population Healthy Nuclei (%),"12 h, replicate 1",66% and 76%
same,Population Hoechst High Intensity Objects (%),"12 h, replicate 1",11% and 7%
same,Population Membrane Permeable-Phenotype (%),"12 h, replicate 1",7% and 4%
same,Population Mitochondria Different-Phenotype (%),"12 h, replicate 1",3% and 5%
same,Population Mitotic Cells (%),"12 h, replicate 1",78% and 81%
same,Population Normal (%),"12 h, replicate 1",88% and 92%
same,Population Pyknosed Nuclei (%),"12 h, replicate 1",17% and 14%
same,Population Tubulin-Different-Phenotype (%),"12 h, replicate 1",2% and 3%
same,Total Cell Count,"12 h, replicate 1",529 and 617
same,Population Apoptotic (%),"12 h, replicate 2",5% and 14%
same,Population Fragmented Nuclei (%),"12 h, replicate 2",6% and 7%
same,Population Healthy Nuclei (%),"12 h, replicate 2",87%
same,Population Hoechst High Intensity Objects (%),"12 h, replicate 2",2%
same,Population Membrane Permeable-Phenotype (%),"12 h, replicate 2",3% and 1%
same,Population Mitochondria Different-Phenotype (%),"12 h, replicate 2",7% and 6%
same,Population Mitotic Cells (%),"12 h, replicate 2",94% and 85%
same,Population Normal (%),"12 h, replicate 2",97%
same,Population Pyknosed Nuclei (%),"12 h, replicate 2",6% and 5%
same,Population Tubulin-Different-Phenotype (%),"12 h, replicate 2",9%
same,Total Cell Count,"12 h, replicate 2",1515 and 1456
same,Population Apoptotic (%),"24 h, replicate 1",18% and 15%
same,Population Fragmented Nuclei (%),"24 h, replicate 1",12% and 7%
same,Population Healthy Nuclei (%),"24 h, replicate 1",75% and 82%
same,Population Hoechst High Intensity Objects (%),"24 h, replicate 1",3% and 4%
same,Population Membrane Permeable-Phenotype (%),"24 h, replicate 1",10% and 9%
same,Population Mitochondria Different-Phenotype (%),"24 h, replicate 1",2% and 5%
same,Population Mitotic Cells (%),"24 h, replicate 1",81% and 84%
same,Population Normal (%),"24 h, replicate 1",96% and 95%
same,Population Pyknosed Nuclei (%),"24 h, replicate 1",12% and 9%
same,Population Tubulin-Different-Phenotype (%),"24 h, replicate 1",5% and 4%
same,Total Cell Count,"24 h, replicate 1",614 and 730
same,Population Apoptotic (%),"24 h, replicate 2",3% and 7%
same,Population Fragmented Nuclei (%),"24 h, replicate 2",14% and 18%
same,Population Healthy Nuclei (%),"24 h, replicate 2",80% and 78%
same,Population Membrane Permeable-Phenotype (%),"24 h, replicate 2",8% and 3%
same,Population Mitochondria Different-Phenotype (%),"24 h, replicate 2",1%
same,Population Mitotic Cells (%),"24 h, replicate 2",96% and 92%
same,Population Pyknosed Nuclei (%),"24 h, replicate 2",4% and 3%
same,Population Tubulin-Different-Phenotype (%),"24 h, replicate 2",9% and 3%
same,Total Cell Count,"24 h, replicate 2",2424 and 2417
